Screening results: PubChem, several laboratories
This is a sample that favours compounds with a hit; in the whole collection about 1.9% have one here.
Ins promoter up = MIN6 insulin promoter up-regulation; MIN6 insulin promoter-GFP reporter, high-content imaging; hits give high values; z-score at 5 µM; hit rate 0.3% among 190,000;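 active = z-score above 3 at 5 µM with at least 500 cells counted in the well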
bCat nuc transl = alters nuclear translocation of beta-catenin in HeLa cells; immunofluorescence imaging; nuclear translocation activity, % at 5 µM; hit rate 0.3% among 190,000; AID 1665;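 active = nuclear translocation activity above 50% at 5 µM, with a well cell count of 50 or more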;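 note: per-cell ratio of nuclear to cytoplasmic median beta-catenin stain intensity; plate controls were DMSO negative control for no effect and GSK-3 inhibitor IX positive control for full effect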
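Test system: human HeLa cells, native beta-catenin. Compound dosing: 5 µM primary single dose, 0.1% DMSO, 0.02–20 µM confirmation series. Incubation: compound exposure 24 h at 37°C. Detection: beta-catenin immunostaining with DAPI counterstain, 20x imaging, 6 fields/well. Read-out basis: Nuclear/cytoplasmic beta-catenin signal ratio, % activation.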
Autophagy HCS = autophagy modulation, high-content screen; AID 463193; calls only at 10 µM (by protocol); MEF GFP-LC3 puncta imaging; test concentration mostly 10 µM; hit rate 0.98% among 190,000;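 active = percentage of spot-positive cells more than 3 SD above its plate mean, without a fluorescence outlier flag or 80% toxicity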;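 note: spot-positive cell cutoff set from DMSO-treated cells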
Tb hexokinase = T. brucei hexokinase 1 inhibition; AID 1430; recombinant TbHK1, G6PDH-coupled NADH A340; inhibition, % at 10 µM; hit rate 0.11% among 220,000;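 active = inhibition of 50% or more in the single-dose primary screen; inactive = inhibition below 50%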
MT stabilizer = stabilizes microtubules in HeLa cells; HeLa tubulin immunostaining HCS, 24 h; share of cells brighter than vehicle mean+2SD; % tubulin-high responders, % at 10 µM; hit rate 0.83% among 200,000; AID 2205;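 active = plate Z-score above 3 for both tubulin-high and condensed-nucleus cell shares, with cell loss under 80%, at 10 µM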;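 note: anti alpha tubulin signal scored within the nucleus-defined area of each cell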
An asterisk follows results filed as active; i = inactive; . = no result shown; + = active, no number.

SMILES	Ins promoter up	bCat nuc transl	Autophagy HCS	Tb hexokinase	MT stabilizer
OC(COC(c1ccc(Cl)cc1)c1ccc(Cl)cc1)CN1CCCC1 (configuration not stated)	-0.68	-4.1	+	9.5	1.0
CC(C)(C)NC(=S)NCC1CC1	0.96	1.5	.	-7.6	.
CC12CN3CC(C)(CN(C1)C3c1ccccc1F)C2 (configuration not stated)	0.06	-0.7	.	0.4	.
CCOC(=O)C1=c2s/c(=C\c3cccnc3)c(=O)n2C(N)=C(C(=O)OC)C1c1cccnc1 (configuration not stated)	-0.83	2.4	i	-30.8	1.9
O=C(N/N=C/C=C/c1ccccc1)c1n[nH]c2c1CCC2	.	176.5*	i	-23.4	25.4*
N=c1n(CCN2CCOCC2)c2ccccc2n1CC(=O)c1ccc(Cl)c(Cl)c1	0.43	5.9	i	1.6	5.5
Oc1ccc(Cl)cc1C1=Nc2ccccc2N=C(c2ccco2)C1	4.34*	-6.6	+	-20.4	i
Cc1ccc(-c2cc(C(=O)N/N=C/C(Br)=C/c3ccccc3)n[nH]2)o1	0.23	5.4	i	-20.0	12.2*
COc1ccc(/C(O)=C/c2nc3ccccc3n(-c3ccccc3)c2=O)cc1	.	.	+	-2.7	9.8
O=C(Nc1cc(S(=O)(=O)N2CCCCC2)ccc1Cl)c1ccccc1NS(=O)(=O)c1ccc(F)cc1	-2.03	0.1	+	0.4	5.7
Cc1cc(-c2ccccc2)c2c3c(c(-c4ccccc4)n2n1)c(=O)n(C)c(=O)n3C	0.19	-3.1	+	-1.8	1.6
Cc1ccc2nc(NCc3ccccc3)[nH]c2c1	-1.64	11.4	+	5.1	21.7*
CC(C)(C)OC(=O)N[C@@H](Cc1ccccc1)C(=O)NCC1CCC(C(=O)O)CC1 (some centres not stated)	-0.66	0.7	.	-5.8	.
CCN1CCN(CCCOc2ccc(-c3ccccc3)cc2)CC1	-0.77	.	+	14.4	2.4
N=c1n(CCOc2ccccc2)c2ccccc2n1CCN1CCOCC1	-0.46	-4.6	+	11.3	1.4
COc1cc2c(cc1OC)CN(C(=O)c1sc(-c3cnccn3)nc1C)CC2	-0.46	-0.4	.	-28.1	.
O=C1C2CC=CCC2C(=O)N1Cc1nnc(-c2ccccc2Br)o1 (configuration not stated)	0.52	1.5	.	3.1	.
Cc1cc(NC(=O)c2ccc3c(c2)C(=O)N(C2CCCCC2)C3=O)no1	0.31	-2.3	+	12.5	5.2
Oc1ccc(Nc2nc3ccccc3nc2Nc2ccc(O)cc2)cc1	-0.35	.	+	-14.8	4.4
COc1cccc(Cn2c(-c3nonc3N)nc3ccccc32)c1	0.15	.	i	0.2	50.0*
C=CCN1C(=O)CS/C1=N\N=C\c1cccc([N+](=O)[O-])c1	-1.28	-0.1	i	-1.2	1.9
COc1ccccc1N(C(=O)c1ccncc1)c1nc(-c2ccc([N+](=O)[O-])cc2)cs1	-0.15	2.5	i	8.6	8.1
CCC1C/C(=C\c2cccnc2)C(=O)/C(=C/c2cccnc2)C1 (configuration not stated)	-0.17	-1.1	i	-19.6	45.5*
O=C1CCCC2=C1C(c1cccc(O)c1)c1c(ccc3ncccc13)N2 (configuration not stated)	0.26	3.7	i	-10.8	2.3
COc1ccc(-c2c(C)n([O-])c3c([n+]2=O)CCCC3)cc1OC	0.83	0.2	+	-7.3	0.9
SMILES	Ins promoter up	bCat nuc transl	Autophagy HCS	Tb hexokinase	MT stabilizer
CCOC(=O)CC1C(=O)NCCN1S(=O)(=O)c1ccc(C)cc1 (configuration not stated)	2.25	2.1	i	-3.5	5.4
COc1ccc(CCNC(=O)C2CCN(S(=O)(=O)N3CCCCC3)CC2)cc1OC	-0.97	6.9	i	-6.1	2.8
COc1cccc(CNC23CC4CC(CC(C4)C2)C3)c1OCc1ccccc1	-1.57	-4.8	+	9.9	3.2
Cc1cc(C(F)(F)F)n(-c2nc(C(=O)NNS(=O)(=O)c3ccccc3)cs2)n1	-1.29	1.2	i	-6.9	1.8
COc1ccc(-n2c(Cc3cccn3C)nnc2SCC(=O)Nc2ccccc2C)cc1	0.11	-1.6	i	-10.8	3.7
CCn1c(SCC(=O)N/N=C/c2ccccc2OCC(=O)O)nnc1-c1ccc(C)cc1	0.02	-1.3	.	-25.8	.
CC(=O)c1cc2c(cc1NC(=O)C1CCC1)OCO2	-0.2	1.9	i	-2.4	2.5
CSc1ccc(CN(C)C(C)C(=O)NCc2ccccc2)cc1 (configuration not stated)	0.56	-2.7	i	-1.7	2.3
O=C(CCl)Nc1cccc(S(=O)(=O)N2CCCCCC2)c1	-2.57	31.2	i	-2.3	12.9*
CC1=C(C#N)C(c2cccnc2)C2=C(N1)c1ccccc1C2=O (configuration not stated)	-0.79	-2.3	i	-6.2	1.0
COc1ccc(NC(=O)c2ccccc2NC(=O)CSc2ccc(Cl)cc2)cc1	0.84	-0.6	+	-2.3	1.0
COc1cccc(-c2nc(NCC3CCCO3)c3ccccc3n2)c1O (configuration not stated)	.	-0.3	+	-21.7	3.9
CC(=O)N1C=Cc2c(c(C)c3c([nH]c4ccccc43)c2C)C1	.	-1.0	.	-20.7	.
CCOC(=O)c1ccccc1NS(=O)(=O)c1ccc(OCC)cc1	-0.19	.	+	1.4	34.0
O=C(CCc1cnccn1)NC1CCCc2c1cnn2-c1ccc(F)cc1F (configuration not stated)	-0.36	-0.7	i	-2.1	3.4
CN1Cc2cc(C(=O)c3cc(Cl)cc(CSc4ncccn4)c3O)cnc2NC1=O	-1.35	67.1*	i	-8.2	20.1*
CC(C)NC(=O)NC(=O)COC(=O)c1cccc(S(=O)(=O)N2CCCCC2)c1	4.62*	0.4	i	1.1	5.5
O=c1ccnc(Nc2ccc3c(c2)OCCO3)[nH]1	3.66*	-0.3	i	-17.7	2.7
FC(F)(F)c1ccc2c(c1)NCC1CCCN21 (configuration not stated)	0.17	-2.4	+	-20.3	2.8
CC(C)(C)C(=O)CSc1nnc(Nc2ccccc2)s1	-0.34	-0.1	i	1.9	2.6
Cc1nc2ccccn2c1C(=O)/C=C/c1cccc([N+](=O)[O-])c1	-0.21	3.4	+	-7.8	4.9
COC(=O)c1ccc(COc2ccccc2/C=N/NS(=O)(=O)c2ccccc2)cc1	0.03	1.4	i	1.6	23.1*
Cc1cc(NC(=O)COc2cccc(Oc3ccccc3)c2)no1	0.34	0.1	+	-5.0	2.2
CC1=NNC(=O)/C1=C\c1cn(-c2ccccc2)nc1-c1ccc(F)cc1	-1.28	5.0	i	-12.2	22.1*
O=C1C2CC(O)CN2C(=O)N1c1ccccc1 (configuration not stated)	.	-0.5	i	-1.0	3.3
